Key:
Escherichia coli [1] = assay: Antibacterial activity against Escherichia coli AB734 assessed as growth inhibition by broth microdilution method in presence of polymyxin B nonapeptide; format: functional
Method in brief: (§1)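 Broth microdilution MIC in Mueller-Hinton broth per CLSI, run with 4 µg/mL polymyxin B nonapeptide to permeabilize the outer membrane.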

Escherichia coli [2] = assay: Antibacterial activity against Escherichia coli ES100 harboring tolC deletion mutant assessed as growth inhibition by broth microdilution method; format: functional
Method in brief: (§2)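 MIC by broth microdilution in Mueller-Hinton broth following CLSI guidelines. ES100 is the tolC derivative of AB734, and SM1411 is the acrAB derivative of 1411; both are efflux-deficient E. coli strains. Growth inhibition was read as the minimum inhibitory concentration.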

Escherichia coli [3] = assay: Antibacterial activity against Escherichia coli 1411 assessed as growth inhibition by broth microdilution method; format: functional
Method in brief: (§3)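 MICs by broth microdilution in Mueller-Hinton broth following CLSI guidelines.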

[4] = target: T1, UDP-N-acetylmuramoyl-tripeptide--D-alanyl-D-alanine ligase (Streptococcus pneumoniae, UniProt Q9ZHC3); assay: Inhibition of Streptococcus pneumoniae MurF ligase using D-Ala-D-Ala as substrate after 15 mins by malachite green assay
T1 sequence (Q9ZHC3 whole entry): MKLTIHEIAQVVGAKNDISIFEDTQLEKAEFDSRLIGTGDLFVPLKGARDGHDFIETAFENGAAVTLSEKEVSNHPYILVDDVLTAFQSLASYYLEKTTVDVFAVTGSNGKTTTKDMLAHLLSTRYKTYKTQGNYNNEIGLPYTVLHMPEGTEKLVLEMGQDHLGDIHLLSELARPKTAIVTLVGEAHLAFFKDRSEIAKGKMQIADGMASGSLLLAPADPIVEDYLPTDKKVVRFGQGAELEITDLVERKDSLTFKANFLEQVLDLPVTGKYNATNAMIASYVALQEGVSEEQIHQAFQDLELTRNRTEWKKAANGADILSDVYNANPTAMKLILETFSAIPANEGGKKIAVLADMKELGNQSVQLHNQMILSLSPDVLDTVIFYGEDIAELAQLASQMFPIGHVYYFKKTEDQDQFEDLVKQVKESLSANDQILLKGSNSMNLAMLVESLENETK
Method in brief: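 Purified S. pneumoniae MurF in 50 mM Hepes pH 8.0 with 50 mM MgCl2, 0.005% Triton X-114, 100 µM D-Ala-D-Ala, 50 µM UMtri-L-Lys and 250 µM ATP, with 5% DMSO final. After 15 min at 37 °C, Biomol reagent was added and absorbance read at 650 nm, in duplicate. RA was taken against a 5% DMSO control. IC50 was the 50% RA point from seven concentrations.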

[5] = Inhibition of Escherichia coli MurF ligase using D-Ala-D-Ala as substrate after 15 mins by malachite green assay
Method in brief: (§4)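 After 15 min at 37 °C, Biomol reagent was added and phosphate read at 650 nm, in duplicate. RA was taken relative to a 5% DMSO control. IC50 was taken as the concentration giving 50% RA, from seven concentrations.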

Staphylococcus aureus = assay: Antibacterial activity against Staphylococcus aureus SH1000 assessed as growth inhibition by broth microdilution method; format: functional; method in brief: as §3
Escherichia coli [6] = assay: Antibacterial activity against Escherichia coli AB734 assessed as growth inhibition by broth microdilution method; format: functional; method in brief: as §3
Escherichia coli [7] = assay: Antibacterial activity against Escherichia coli 1411 assessed as growth inhibition by broth microdilution method in presence of polymyxin B nonapeptide; format: functional; method in brief: as §1
Escherichia coli [8] = assay: Antibacterial activity against Escherichia coli SM1411 harboring acrAB deletion mutant assessed as growth inhibition by broth microdilution method; format: functional; method in brief: as §2
Escherichia coli [9] = assay: Inhibition of […] MurF ligase using D-Ala-D-Ala as substrate assessed as residual activity at 250 uM after 15 mins by malachite green assay; method in brief: as §4

SMILES | MIC (Escherichia coli [1]) [µg/mL] | MIC (Escherichia coli [2]) [µg/mL] | MIC (Escherichia coli [3]) [µg/mL] | IC50 [4] [µM] | IC50 [5] [µM] | MIC (Staphylococcus aureus) [µg/mL] | MIC (Escherichia coli [6]) [µg/mL] | MIC (Escherichia coli [7]) [µg/mL] | MIC (Escherichia coli [8]) [µg/mL] | Activity (Escherichia coli [9]) [%]
N#Cc1c(NC(=O)c2cc(OCCN)ccc2Cl)sc2c1CCN(Cc1ccc(-n3cnnn3)cc1)C2 | > 256 | > 256 | > 256 | 454 | 83 | > 256 | > 256 | > 256 | > 256 | 
COC(=O)c1ccc(CN2CCc3c(sc(NC(=O)c4cc(OCCN)ccc4Cl)c3C#N)C2)cc1 | 64 | 32 | > 256 | 109 | 88 | 128 | > 256 | 64 | 64 | 
N#Cc1ccc(CN2CCc3c(sc(NC(=O)c4cc(OCCN)ccc4Cl)c3C#N)C2)cc1 | 64 | 32 | < 256 | 107 | 76 | 128 | < 256 | 64 | 64 | 
Cl.N#Cc1c(NC(=O)c2cccc(OCCNC(=N)N)c2)sc2c1CCCC2 | > 256 | 16 | 64 | 167 | 258 | 64 | 64 | 64 | 16 | 
Cl.N#Cc1c(NC(=O)c2cc(OCCCNC(=N)N)ccc2Cl)sc2c1CCCC2 | 32 | 8 | 32 | 78 | 102 | > 256 | 32 | 32 | 16 | 
N#Cc1c(NC(=O)c2cccc(OCn3cc(Cl)cn3)c2)sc2c1CCC2 |  |  |  | 126 | 56 |  |  |  |  | 
N#Cc1c(NC(=O)c2cc(OCCN)ccc2Cl)sc2c1CCC(c1ccc(O)cc1)C2 (centres undefined) | 16 | 8 | > 256 | 58 | 81 | > 256 | > 256 | 16 | 32 | 
Cl.N#Cc1c(NC(=O)c2cc(OCCNC(=N)N)ccc2Cl)sc2c1CCCC2 | 8 | 8 | 16 | 75 | 56 | 64 | 16 | 8 | 8 | 
COc1ccc(CN2CCc3c(sc(NC(=O)c4cc(OCCNC(=O)C(F)(F)F)ccc4Cl)c3C#N)C2)cc1 | > 256 | > 256 | > 256 | 154 |  | > 256 | > 256 | > 256 | > 256 | 81
N#Cc1c(NC(=O)c2cc(OCCN)ccc2Cl)sc2c1CCN(Cc1ccc(C(=O)O)cc1)C2 | > 256 | > 256 | > 256 | 663 | 336 | > 256 | > 256 | > 256 | > 256 | 
COc1ccc(CN2CCc3c(sc(NC(=O)c4cc(OCCNC(=N)N)ccc4Cl)c3C#N)C2)cc1.Cl | 32 | 8 | 32 | 61 | 78 | 32 | 32 | 32 | 32 | 
Cl.N#Cc1c(NC(=O)c2cc(S(=O)(=O)NCCN)c(Cl)cc2Cl)sc2c1CCCC2 | 128 | 64 | > 256 | 219 | 418 | > 256 | > 256 | 128 | 128 | 
N#Cc1c(NC(=O)c2cc(OCCNC(=O)C(F)(F)F)ccc2Cl)sc2c1CCN(Cc1ccc(-n3cnnn3)cc1)C2 | > 256 | 64 | > 256 | 103 | 152 | > 256 | > 256 | > 256 | > 256 | 
Cl.N#Cc1c(NC(=O)c2cc(OCCNC(=N)N)ccc2Cl)sc2c1CCN(Cc1cccc(O)c1)C2 | 64 | 32 | 128 | 117 | 143 | 32 | 128 | 64 | 64 | 
Cl.N#Cc1c(NC(=O)c2cc(OCCNC(=N)N)ccc2Cl)sc2c1CCN(Cc1ccc(O)cc1)C2 | 16 | 4 | 64 | 20 | 25 | 4 | 64 | 16 | 16 | 
Cl.N#Cc1c(NC(=O)c2cc(OCCN)ccc2Cl)sc2c1CCCC2 | 32 | 32 | 128 | 170 | 208 | 128 | 128 | 32 | 32 | 
N#Cc1c(NC(=O)c2cc(OCCN)ccc2Cl)sc2c1CCN(Cc1cccc(O)c1)C2 | 64 | 64 | 128 | 119 | 150 | > 256 | 128 | 64 | 64 | 
N#Cc1c(NC(=O)c2cc(OCCN)ccc2Cl)sc2c1CCN(Cc1ccccc1)C2 | 32 | 16 | 64 | 51 | 84 | 64 | 64 | 32 | 32 | 
N#Cc1c(NC(=O)c2cc(OCCCN)ccc2Cl)sc2c1CCCC2 | 32 | 32 | 64 | 128 | 272 | 128 | 64 | 32 | 32 | 

— ChEMBL document CHEMBL3112403, “Design, synthesis and evaluation of second generation MurF inhibitors based on a cyanothiophene scaffold” (Eur J Med Chem, 2014)
